High-throughput results (PubChem)
Most compounds without a hit are left out; they make up all but 3% or so of the library.
SENP7 inh: blocks the human protease SENP7; Q9BQF6; recombinant SENP7, Z-RLRGG-aminoluciferin luminescence, 40 min; inhibition, % at 5 µM; 330,000 compounds, 1.5% hits; AID 434973;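 active = inhibition above about 50% at the single test dose, limit read from the data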;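 also: plate controls were DMSO with enzyme for no effect and no enzyme buffer wells for full effect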
SENP6 block: blocks the human protease SENP6; Q9GZR1; Recombinant SENP6 catalytic domain, aminoluciferin luminescence; inhibition, % at 10 µM; 330,000 compounds, 1.8% hits;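 active = inhibition above about 50% at the single tested dose, limit read from the data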;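 also: plate controls were DMSO wells with enzyme for no effect and DMSO wells lacking enzyme for full effect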
UBC13 inh: human UBC13 polyubiquitination inhibition | 330,000 compounds, 0.47% hits | UBC13 polyubiquitin chain formation, TR-FRET | AID 485273 | inhibition, % at 20 µM; in the data active = inhibition above about 45%, passing the limit was not always enough
Target sequence (P61088 whole entry, looked up): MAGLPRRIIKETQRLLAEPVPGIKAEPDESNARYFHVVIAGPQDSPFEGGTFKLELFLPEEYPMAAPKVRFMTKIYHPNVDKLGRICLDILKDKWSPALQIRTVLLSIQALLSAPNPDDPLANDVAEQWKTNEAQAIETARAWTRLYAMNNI
Apaf-1 inh: inhibitors of human Apaf-1 apoptosome | inhibition, % at 20 µM | 330,000 compounds, 0.71% hits | AID 489030 | reconstituted apoptosome caspase-3 activity, DEVD-Rh110 fluorescence | O14727; active = inhibition of at least 40% at 20 µM;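 also: plate controls were DMSO wells for no effect and DEVD-CHO caspase inhibitor wells for full effect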
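detection = Rh110 fluorescence intensity | test system = biochemical Apaf-1 apoptosome reconstitution | also added = cytochrome c and DEVD-Rh110 substrate | schedule = 30 min plus 50 min, RT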
SENP8 block-1: inhibitors of human SENP8 protease; purified SENP8, Z-RLRGG-aminoluciferin cleavage, luminescence; 330,000 compounds, 1.2% hits; Q96LD8; AID 2540; inhibition, % at 10 µM; in the data active = inhibition above about 50%
Target sequence (Q96LD8 whole entry, looked up): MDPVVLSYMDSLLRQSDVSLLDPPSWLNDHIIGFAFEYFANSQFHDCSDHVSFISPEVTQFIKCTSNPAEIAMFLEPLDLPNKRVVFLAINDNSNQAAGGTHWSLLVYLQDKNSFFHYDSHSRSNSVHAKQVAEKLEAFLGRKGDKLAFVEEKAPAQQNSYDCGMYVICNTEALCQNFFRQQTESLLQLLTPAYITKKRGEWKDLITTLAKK
SENP8 block-2: inhibitors of human SENP8 protease; Q96LD8; recombinant SENP8, Nedd8 substrate fluorescence; inhibition, % at 20 µM; 360,000 compounds, 0.64% hits; in the data active = inhibition mostly above about 40%, no sharp cut-off; inactive = mostly below about 27%
SENP8 conf: human SENP8 inhibition, confirmed; shares compounds with SENP7 inh; Recombinant SENP8, Z-RLRGG-aminoluciferin luminescence, 60 min; inhibition, % at 12.5 µM; 6,200 compounds, 40% hits;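 active = mean inhibition across replicates above about 50%, limit read from the data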
SENP6 conf: confirmation of human SENP6 protease inhibitors. shares compounds with SENP7 inh. recombinant SENP6, Z-RLRGG-aminoluciferin luminescence. inhibition, % at 12.5 µM. 6,200 compounds, 58% hits
SENP7 confirm: confirmation of human SENP7 protease inhibitors; shares compounds with SENP7 inh; 6,200 compounds, 69% hits; inhibition, % at 12.5 µM; recombinant SENP7, Z-RLRGG-aminoluciferin luminescence, 40 min
Casp3 SENP sel: inhibits human caspase-3 in SENP selectivity test; inhibition, % at 12.5 µM; 6,200 compounds, 60% hits; shares compounds with SENP7 inh; purified caspase-3, Z-DEVD-aminoluciferin luminescence, 60 min;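 active = mean inhibition above about 50%, limit read from the data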;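 also: plate controls were enzyme with DMSO for no effect and wells without caspase-3 for full effect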
Target sequence (P42574 28-227 limits assumed): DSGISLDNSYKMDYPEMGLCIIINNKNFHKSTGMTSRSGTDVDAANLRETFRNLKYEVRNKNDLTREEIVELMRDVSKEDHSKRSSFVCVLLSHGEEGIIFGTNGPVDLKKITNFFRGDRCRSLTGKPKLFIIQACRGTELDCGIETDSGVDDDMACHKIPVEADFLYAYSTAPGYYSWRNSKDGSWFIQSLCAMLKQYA
Luc interf: interferes with luciferase luminescence in SENP counter-screen; inhibition, % at 12.5 µM; Pre-incubated SENP8/Z-RLRGG-aminoluciferin, luciferase luminescence interference; shares compounds with SENP7 inh; 6,200 compounds, 39% hits; AID 488919;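 active = mean inhibition above about 50% when retested at one dose, limit read from the data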;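 also: plate controls were DMSO wells with completed reaction for no effect and substrate without enzyme for full effect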
The depositor's hits bear a star.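 The calls were made as follows, unless noted: active = mean inhibition above about 50% in the one-dose retest (limit read from the data); inactive = the rest.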

How did CCCCCC(=O)N1C[C@H](n2cc(-c3ccc(F)cc3)nn2)[C@@H](O)C[C@@H]1c1ccc(OC)cc1 do in these assays?
SENP8 block-2: 8

What do the screens show for `Cc1ccc(-c2csc(NC(=O)c3ccc(Br)cc3)c2C(=O)O)cc1`?
SENP7 inh: 11; SENP6 block: 71*; UBC13 inh: -5; Apaf-1 inh: 16; SENP8 block-1: 86*; SENP8 block-2: -168; SENP8 conf: -8; SENP6 conf: 87*; SENP7 confirm: 74*; Casp3 SENP sel: 76*; Luc interf: 29

How did O=c1cc(-c2ccccc2)c2cc3c(cc2[nH]1)OCCO3 do in these assays?
SENP7 inh: 0; SENP6 block: -10; UBC13 inh: 9; Apaf-1 inh: 8; SENP8 block-1: -3; SENP8 block-2: -427

How did Cc1cc(C(=O)NC(=S)Nc2cccc(NC(=O)C(C)C)c2)ccc1[N+](=O)[O-] do in these assays?
SENP7 inh: 77*; SENP6 block: 71*; UBC13 inh: 2; Apaf-1 inh: 15; SENP8 block-1: 56*; SENP8 block-2: 16; SENP8 conf: 24; SENP6 conf: 61*; SENP7 confirm: 95*; Casp3 SENP sel: 78*; Luc interf: 51*

Results for CSc1cccc(CNC(=O)C2CCC(=O)N(CCCN3CCCC3=O)C2)c1 (centres undefined) ?
SENP7 inh: -10; SENP6 block: -6; UBC13 inh: 14; Apaf-1 inh: -3; SENP8 block-1: -9; SENP8 block-2: 7

Results for O=C(NC(=S)/C(=C1\CCCCCN1)[N+](=O)[O-])c1ccccc1 ?
SENP7 inh: 60*; SENP6 block: 60*; UBC13 inh: 3; Apaf-1 inh: -1; SENP8 block-1: 57*; SENP8 block-2: 14; SENP8 conf: 77*; SENP6 conf: 71*; SENP7 confirm: 93*; Casp3 SENP sel: 74*; Luc interf: 10

How did CC[C@H](C)[C@H](NC(=O)OCc1ccccc1)C(=O)OCC(=O)Nc1ccc(N2CCOCC2)cc1 do in these assays?
SENP7 inh: -8; SENP6 block: 6; UBC13 inh: 1; Apaf-1 inh: 9; SENP8 block-1: 7; SENP8 block-2: -1

What do the screens show for `O=C1CCC(=O)N1c1ccc(-c2nc3ccccc3s2)cc1`?
SENP7 inh: 94*; SENP6 block: 89*; UBC13 inh: -2; Apaf-1 inh: 10; SENP8 block-1: 70*; SENP8 block-2: -45; SENP8 conf: 42; SENP6 conf: 62*; SENP7 confirm: 83*; Casp3 SENP sel: 72*; Luc interf: 26

Results for Cc1cc(C(=O)NC2CCCN(Cc3ccccc3F)C2)n[nH]1 (centres undefined) ?
SENP7 inh: -4; SENP6 block: -6; UBC13 inh: 0; Apaf-1 inh: 5; SENP8 block-1: -2; SENP8 block-2: 1

What do the screens show for `CC(=O)N1CC2([N+](=O)[O-])CN(C(C)=O)CC([N+](=O)[O-])(C1)C2(C)C`?
SENP7 inh: 2; SENP6 block: -6; UBC13 inh: 11; Apaf-1 inh: 2; SENP8 block-1: -2; SENP8 block-2: 4

Results for Cc1cc(C(=O)Nc2ccc3c(c2)OCO3)cs1 ?
SENP7 inh: 73*; SENP6 block: 64*; UBC13 inh: -11; Apaf-1 inh: -4; SENP8 block-1: 50; SENP8 block-2: 3; SENP8 conf: 70*; SENP6 conf: 72*; SENP7 confirm: 93*; Casp3 SENP sel: 86*; Luc interf: 75*

What do the screens show for `Cc1cccc(C(=O)Nc2scc(CC(C)C)c2C(=O)O)c1`?
SENP7 inh: 9; SENP6 block: 26; UBC13 inh: -3; Apaf-1 inh: 22; SENP8 block-1: 19; SENP8 block-2: -20

Results for Cc1cccc(N2CCN(C(=O)CCC(=O)N3CC(C)Oc4ccccc43)CC2)c1C (centres undefined) ?
SENP7 inh: 3; SENP6 block: -14; UBC13 inh: 16; Apaf-1 inh: 17; SENP8 block-1: 3; SENP8 block-2: 21

What do the screens show for `Cc1oncc1C(=O)Nc1ccc2ccccc2c1`?
SENP7 inh: 81*; SENP6 block: 88*; UBC13 inh: 2; Apaf-1 inh: 12; SENP8 block-1: 67*; SENP8 block-2: -8; SENP8 conf: 25; SENP6 conf: 65*; SENP7 confirm: 96*; Casp3 SENP sel: 75*; Luc interf: 77*

What do the screens show for `COc1cc(OC)c2c(=O)cc(-c3ccccc3)oc2c1`?
SENP7 inh: 57*; SENP6 block: 59*; UBC13 inh: 14; Apaf-1 inh: 13; SENP8 block-1: 46; SENP8 block-2: -229; SENP8 conf: 64*; SENP6 conf: 61*; SENP7 confirm: 82*; Casp3 SENP sel: 77*; Luc interf: 68*

What do the screens show for `O=C(COc1ccc2c(c1)OCO2)Nc1nccs1`?
SENP7 inh: 95*; SENP6 block: 96*; UBC13 inh: 2; Apaf-1 inh: 6; SENP8 block-1: 90*; SENP8 block-2: 8; SENP8 conf: 95*; SENP6 conf: 95*; SENP7 confirm: 102*; Casp3 SENP sel: 97*; Luc interf: 93*

What do the screens show for `O=C(N/C(=C\c1ccc(Br)cc1)C(=O)N1CCCC1)c1ccccc1F`?
SENP7 inh: 9; SENP6 block: -5; UBC13 inh: 11; Apaf-1 inh: -15; SENP8 block-1: 1; SENP8 block-2: 27

What do the screens show for `Cc1ccc(NC(=O)c2ccccc2)s1`?
SENP7 inh: -3; SENP6 block: 3; UBC13 inh: -14; Apaf-1 inh: 22; SENP8 block-1: 0; SENP8 block-2: 11

How did CC(=O)c1sc(NC(=O)c2oc3ccc(F)cc3c2C)nc1C do in these assays?
SENP7 inh: 80*; SENP6 block: 45; UBC13 inh: -1; Apaf-1 inh: -17; SENP8 block-1: 57*; SENP8 block-2: -469; SENP8 conf: 37; SENP6 conf: 39; SENP7 confirm: 17; Casp3 SENP sel: 50*; Luc interf: 16

What do the screens show for `COC(=O)c1cnc(SCc2ccc([N+](=O)[O-])cc2)n1C`?
SENP7 inh: -1; SENP6 block: -14; UBC13 inh: -4; Apaf-1 inh: 1; SENP8 block-1: -5; SENP8 block-2: 27

Results for O=C(Nc1ccc(Br)cc1Br)c1cccc2c1C(=O)N(C1CCCCC1)C2 ?
SENP7 inh: -2; SENP6 block: -19; UBC13 inh: -7; Apaf-1 inh: 9; SENP8 block-1: -8; SENP8 block-2: 3
